Reference: ChEMBL document CHEMBL2311404, “Synthesis, antibacterial activity and docking of 14-membered 9-O-(3-arylalkyl) oxime 11,12-cyclic carbonate ketolides” (2013)
≈ marks a conversion by molar mass, not a printed value.

Columns and labels:
Format in all cases: functional
[1] = test system: Staphylococcus epidermidis; assay: Ratio of azithromycin MIC to compound MIC for methicillin-resistant, constitutive MLS-resistant Staphylococcus epidermidis E 2
[2] = test system: Staphylococcus epidermidis; assay: Ratio of clarithromycin MIC to compound MIC for methicillin-resistant, constitutive MLS-resistant Staphylococcus epidermidis E 2
[3] = test system: Staphylococcus haemolyticus; assay: Ratio of azithromycin MIC to compound MIC for methicillin-resistant, constitutive MLS-resistant, coagulase-deficient Staphylococcus haemolyticus PU 19 expressing ermA gene
[4] = test system: Staphylococcus haemolyticus; assay: Ratio of clarithromycin MIC to compound MIC for methicillin-resistant, constitutive MLS-resistant, coagulase-deficient Staphylococcus haemolyticus PU 19 expressing ermA gene
Streptococcus pyogenes [5] = assay: Ratio of clarithromycin MIC to compound MIC for constitutive MLS-resistant Streptococcus pyogenes A2
Streptococcus pyogenes [6] = assay: Ratio of azithromycin MIC to compound MIC for constitutive MLS-resistant Streptococcus pyogenes A2
Streptococcus pneumoniae [7] = assay: Ratio of azithromycin MIC to compound MIC for penicillin-resistant, constitutive MLS-resistant Streptococcus pneumoniae PU 11 expressing erm and mef genes
Streptococcus pneumoniae [8] = assay: Ratio of clarithromycin MIC to compound MIC for penicillin-resistant, constitutive MLS-resistant Streptococcus pneumoniae PU 11 expressing erm and mef genes
[9] = test system: Streptococcus dysgalactiae; assay: Ratio of clarithromycin MIC to compound MIC for erythromycin-resistant Streptococcus dysgalactiae A1 expressing efflux pump
Streptococcus pneumoniae [10] = assay: Ratio of clarithromycin MIC to compound MIC for penicillin-susceptible Streptococcus pneumoniae PU 09 expressing mef gene
[11] = test system: Staphylococcus epidermidis; assay: Ratio of azithromycin MIC to compound MIC for methicillin-susceptible, inducible MLS-resistant Staphylococcus epidermidis E 1
[12] = test system: Staphylococcus epidermidis; assay: Ratio of clarithromycin MIC to compound MIC for methicillin-susceptible, inducible MLS-resistant Staphylococcus epidermidis E 1
Staphylococcus hominis [13] = assay: Ratio of azithromycin MIC to compound MIC for methicillin-resistant, inducible MLS-resistant, coagulase-deficient Staphylococcus hominis E 3
Staphylococcus hominis [14] = assay: Ratio of clarithromycin MIC to compound MIC for methicillin-resistant, inducible MLS-resistant, coagulase-deficient Staphylococcus hominis E 3
Staphylococcus hominis [15] = assay: Antibacterial activity against methicillin-resistant, inducible MLS-resistant, coagulase-deficient Staphylococcus hominis E 3 by broth microdilution method
Outline: (§1)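 Clinical isolates confirmed by 16S rDNA sequencing. MIC determined by broth microdilution following CLSI recommendations. Quality-control strains were S. aureus ATCC 29213 and S. pneumoniae ATCC 49619. Azithromycin and clarithromycin were run in parallel as reference agents.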

[16] = test system: Staphylococcus epidermidis; assay: Antibacterial activity against methicillin-resistant, constitutive MLS-resistant Staphylococcus epidermidis E 2 by broth microdilution method; outline: as §1
[17] = test system: Staphylococcus epidermidis; assay: Antibacterial activity against methicillin-susceptible, inducible MLS-resistant Staphylococcus epidermidis E 1 by broth microdilution method; outline: as §1
[18] = test system: Staphylococcus haemolyticus; assay: Antibacterial activity against methicillin-resistant, constitutive MLS-resistant, coagulase-deficient Staphylococcus haemolyticus PU 19 expressing ermA gene by broth microdilution method; outline: as §1
Staphylococcus aureus [19] = assay: Antibacterial activity against methicillin-resistant, inducible MLS-resistant Staphylococcus aureus PU 32 expressing ermA gene by broth microdilution method; outline: as §1
Staphylococcus aureus [20] = assay: Antibacterial activity against erythromycin-susceptible Staphylococcus aureus ATCC 29213 by broth microdilution method
Outline: (§2)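 MIC by broth microdilution following CLSI recommendations. Clinical isolates were identified by 16S rDNA sequencing and labeled by genotype and phenotype. S. aureus ATCC 29213 and S. pneumoniae ATCC 49619 served as control strains, with azithromycin and clarithromycin as reference agents.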

Streptococcus pyogenes [21] = assay: Antibacterial activity against erythromycin-susceptible Streptococcus pyogenes A3 by broth microdilution method; outline: as §2
Streptococcus pyogenes [22] = assay: Antibacterial activity against constitutive MLS-resistant Streptococcus pyogenes A2 by broth microdilution method; outline: as §1
[23] = test system: Streptococcus dysgalactiae; assay: Antibacterial activity against erythromycin-resistant Streptococcus dysgalactiae A1 expressing efflux pump by broth microdilution method; outline: as §1
Streptococcus pneumoniae [24] = assay: Antibacterial activity against penicillin-susceptible, constitutive MLS-resistant Streptococcus pneumoniae PU 27 expressing erm gene by broth microdilution method; outline: as §1
Streptococcus pneumoniae [25] = assay: Antibacterial activity against penicillin-susceptible Streptococcus pneumoniae PU 09 expressing mef gene by broth microdilution method; outline: as §2
Streptococcus pneumoniae [26] = assay: Antibacterial activity against penicillin-resistant, constitutive MLS-resistant Streptococcus pneumoniae PU 11 expressing erm and mef genes by broth microdilution method; outline: as §1
Streptococcus pneumoniae [27] = assay: Antibacterial activity against erythromycin-sensitive Streptococcus pneumoniae ATCC 49619 by broth microdilution method; outline: as §2
Staphylococcus aureus [28] = assay: Antibacterial activity against methicillin-sensitive, inducible MLS-resistant Staphylococcus aureus PU 64 expressing ermA gene by broth microdilution method; outline: as §1
Staphylococcus aureus [29] = assay: Antibacterial activity against methicillin-resistant, constitutive MLS-resistant Staphylococcus aureus PU 20 expressing ermC gene by broth microdilution method; outline: as §1

| Compound | MIC (Staphylococcus hominis [15]) | MIC [16] | MIC [17] | MIC [18] | MIC (Staphylococcus aureus [19]) | MIC (Staphylococcus aureus [20]) | MIC (Streptococcus pyogenes [21]) | MIC (Streptococcus pyogenes [22]) | MIC [23] | MIC (Streptococcus pneumoniae [24]) | MIC (Streptococcus pneumoniae [25]) | MIC (Streptococcus pneumoniae [26]) | MIC (Streptococcus pneumoniae [27]) | MIC (Staphylococcus aureus [28]) | MIC (Staphylococcus aureus [29]) | further results |
| --- | --- | --- | --- | --- | --- | --- | --- | --- | --- | --- | --- | --- | --- | --- | --- | --- |
| CC[C@H]1OC(=O)[C@H](C)C(=O)[C@H](C)[C@@H](O[C@@H]2O[C@H](C)C[C@H](N(C)C)[C@H]2O)[C@](C)(OC)C[C@@H](C)/C(=N\OCC#Cc2cncc3ccccc23)[C@H](C)[C@H]2OC(=O)O[C@@]21C | 0.064 µg/mL (≈ 0.0806 µM) | 32 µg/mL (≈ 40.3 µM) | 0.016 µg/mL (≈ 0.0202 µM) | 32 µg/mL (≈ 40.3 µM) | 0.032 µg/mL (≈ 0.0403 µM) | 0.016 µg/mL (≈ 0.0202 µM) | ≤ 0.008 µg/mL | 16 µg/mL (≈ 20.2 µM) | 0.016 µg/mL (≈ 0.0202 µM) | 0.064 µg/mL (≈ 0.0806 µM) | 0.032 µg/mL (≈ 0.0403 µM) | 16 µg/mL (≈ 20.2 µM) | ≤ 0.008 µg/mL | – | – | Ratio [1]: >8; Ratio [2]: >8; Ratio [3]: >8; Ratio [4]: >8; Ratio (Streptococcus pyogenes [5]): >8; Ratio (Streptococcus pyogenes [6]): >8; Ratio (Streptococcus pneumoniae [7]): >8; Ratio (Streptococcus pneumoniae [8]): >8; Ratio [9]: 500; Ratio (Streptococcus pneumoniae [10]): 125; Ratio [11]: >16000; Ratio [12]: >16000; Ratio (Staphylococcus hominis [13]): >4000; Ratio (Staphylococcus hominis [14]): >4000 |
| CC[C@H]1OC(=O)[C@H](C)C(=O)[C@H](C)[C@@H](O[C@@H]2O[C@H](C)C[C@H](N(C)C)[C@H]2O)[C@](C)(OC)C[C@@H](C)/C(=N\OCC#Cc2ccc3ncccc3c2)[C@H](C)[C@H]2OC(=O)O[C@@]21C | 0.125 µg/mL (≈ 0.157 µM) | > 256 µg/mL | 0.032 µg/mL (≈ 0.0403 µM) | 64 µg/mL (≈ 80.6 µM) | 0.125 µg/mL (≈ 0.157 µM) | 0.125 µg/mL (≈ 0.157 µM) | ≤ 0.008 µg/mL | 64 µg/mL (≈ 80.6 µM) | 0.25 µg/mL (≈ 0.315 µM) | 0.25 µg/mL (≈ 0.315 µM) | 0.25 µg/mL (≈ 0.315 µM) | 64 µg/mL (≈ 80.6 µM) | 0.016 µg/mL (≈ 0.0202 µM) | 0.125 µg/mL (≈ 0.157 µM) | 64 µg/mL (≈ 80.6 µM) | – |
| CC[C@H]1OC(=O)[C@H](C)[C@@H](O[C@H]2C[C@@](C)(OC)[C@@H](O)[C@H](C)O2)[C@H](C)[C@@H](O[C@@H]2O[C@H](C)C[C@H](N(C)C)[C@H]2O)[C@](C)(O)C[C@@H](C)CN(C)[C@H](C)[C@@H](O)[C@]1(C)O [AZITHROMYCIN] | > 256 µg/mL | > 256 µg/mL | > 256 µg/mL | > 256 µg/mL | 8 µg/mL (≈ 10.7 µM) | 1 µg/mL (≈ 1.34 µM) | 0.125 µg/mL (≈ 0.167 µM) | > 256 µg/mL | 32 µg/mL (≈ 42.7 µM) | 64 µg/mL (≈ 85.4 µM) | 8 µg/mL (≈ 10.7 µM) | > 256 µg/mL | 0.25 µg/mL (≈ 0.334 µM) | 8 µg/mL (≈ 10.7 µM) | > 256 µg/mL | – |
| CC[C@H]1OC(=O)[C@H](C)C(=O)[C@H](C)[C@@H](O[C@@H]2O[C@H](C)C[C@H](N(C)C)[C@H]2O)[C@](C)(OC)C[C@@H](C)/C(=N\OC/C=C/c2cnc3ccccc3c2)[C@H](C)[C@H]2OC(=O)O[C@@]21C | 0.064 µg/mL (≈ 0.0804 µM) | > 256 µg/mL | 0.032 µg/mL (≈ 0.0402 µM) | > 256 µg/mL | 0.5 µg/mL (≈ 0.628 µM) | 0.25 µg/mL (≈ 0.314 µM) | ≤ 0.008 µg/mL | 32 µg/mL (≈ 40.2 µM) | 0.25 µg/mL (≈ 0.314 µM) | 0.125 µg/mL (≈ 0.157 µM) | 0.25 µg/mL (≈ 0.314 µM) | 32 µg/mL (≈ 40.2 µM) | 0.016 µg/mL (≈ 0.0201 µM) | 0.064 µg/mL (≈ 0.0804 µM) | > 256 µg/mL | – |
| CC[C@H]1OC(=O)[C@H](C)C(=O)[C@H](C)[C@@H](O[C@@H]2O[C@H](C)C[C@H](N(C)C)[C@H]2O)[C@](C)(OC)C[C@@H](C)/C(=N\OCC#Cc2cnc3ccccc3c2)[C@H](C)[C@H]2OC(=O)O[C@@]21C | 0.25 µg/mL (≈ 0.315 µM) | > 256 µg/mL | 0.25 µg/mL (≈ 0.315 µM) | 128 µg/mL (≈ 161 µM) | 0.5 µg/mL (≈ 0.63 µM) | 0.25 µg/mL (≈ 0.315 µM) | ≤ 0.008 µg/mL | 64 µg/mL (≈ 80.6 µM) | 0.5 µg/mL (≈ 0.63 µM) | 0.5 µg/mL (≈ 0.63 µM) | 0.5 µg/mL (≈ 0.63 µM) | 64 µg/mL (≈ 80.6 µM) | ≤ 0.008 µg/mL | 0.25 µg/mL (≈ 0.315 µM) | 128 µg/mL (≈ 161 µM) | – |
